≈ marks a conversion by molar mass, not a printed value.
Experiments:
[1] = (§1) Cytotoxicity against human KB-3-1 cells assessed as reduction in cell viability after 5 days by WST1 assay; format: cell-based; settings: human, KB-3-1 cells
Outline: (§2)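 KB-3-1 or L929 cells, 1500 per well, in DMEM + 5% FBS. Exposed to serially diluted compound for 5 days. WST-1 added, plates incubated at 37 °C (20 min for KB-3-1), absorbance read at 450 nm (reference 600 nm). Viability given as % of controls.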

KB 3-1 = assay: as §1; format: cell-based; settings: Homo sapiens, KB 3-1, 120 h; outline: as §2
L929 = assay: (§3) Cytotoxicity against mouse L929 cells assessed as reduction in cell viability after 5 days by WST1 assay; format: cell-based; settings: Mus musculus, L929, 120 h; outline: as §2
[2] = as §3; format: cell-based; settings: mouse, L929 cells; outline: as §2
[3] = Cytotoxicity against human FS4-LTM cells assessed as reduction in cell viability after 24 hrs by WST1 assay; format: cell-based; settings: for IC50: Homo sapiens, FS4-LTM, 24 h; for IC90 at 24 h: human, FS4-LTM cells
Outline: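 FS4-LTM conditionally immortalized human fibroblasts, kept without doxycycline for primary-like behaviour, in DMEM + 5% FBS. Exposed to serially diluted compound for 24 h. WST-1 added, plates incubated at 37 °C, absorbance read at 450 nm (reference 600 nm). Viability given as % of controls set to 100%.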

Escherichia coli = assay: Growth inhibition of Escherichia coli DSM 1116 at 100 uM after 18 hrs relative to control; format: functional; settings: DSM 1116, 18 h, read-out: GI
Outline: (§4)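 Gram-negative culture grown overnight at 37 °C in Müller-Hinton broth + 1% glucose, pH 7.2, then tested at 5×10^5 cfu/mL final. Compound at 100 µM from DMSO stock, DMSO ≤1%. Incubated 18 h at 37 °C under moist conditions. OD600 read; value reported as % growth inhibition.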

Acinetobacter baumannii = assay: Antibacterial activity against Acinetobacter baumannii DSM 30007 after 18 hrs; format: functional; settings: DSM 30007, 18 h
Outline: (§5)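 Broth microdilution MIC. Gram-negatives grown overnight at 37 °C in Müller-Hinton broth + 1% glucose, pH 7.2; Gram-positives in trypticase soy broth with yeast extract, pH 7.2. Inoculum 5×10^5 cfu/mL final. Serial dilutions from 100 µM down to 0.2 µM, DMSO ≤1%. 18 h at 37 °C, moist; OD600. MIC = lowest concentration completely suppressing growth.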

MCF7 = assay: (§6) Cytotoxicity against human MCF7 cells assessed as reduction in cell viability after 5 days by WST1 assay; format: cell-based; settings: Homo sapiens, MCF7, 120 h
Outline: (§7)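 MCF-7 cells, 3000 per well, in RPMI + 5% FBS, 0.5% NEAA, 0.5% GlutaMAX and insulin 5 µg/mL. Exposed to serially diluted compound for 5 days. WST-1 incubation 2 h at 37 °C, absorbance read at 450 nm (reference 600 nm). Viability given as % of controls.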

[4] = as §6; format: cell-based; settings: human, MCF7 cells; outline: as §7
[5] = test system: Mycobacterium tuberculosis; assay: Antimycobacterial activity against Mycobacterium tuberculosis H37Rv after 7 days by REMA; format: functional; settings: 168 h
Outline: (§8)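 REMA. 3-week H37Rv culture (2nd generation on Löwenstein–Jensen) vortexed with glass beads, set to 1.0 McFarland in 7H9, diluted 20-fold in 7H9 + OADC. 2-fold dilutions, final 1.6–400 µg/mL, 200 µL wells. 7 days at 35 °C, then resazurin 18 h. Fluorescence ex 520/em 590. MIC where signal plateaued or matched the 1% population control (t test).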

Klebsiella pneumoniae = assay: Antibacterial activity against Klebsiella pneumoniae DSM 11678 after 18 hrs; format: functional; settings: DSM 11678, 18 h; outline: as §5
Pseudomonas aeruginosa = assay: Growth inhibition of Pseudomonas aeruginosa PA7 DSM 24068 at 100 uM after 18 hrs relative to control; format: functional; settings: PA7 DSM 24068, 18 h, read-out: GI; outline: as §4
Staphylococcus aureus [6] = assay: Antibacterial activity against methicillin-resistant Staphylococcus aureus RKI 11-02670 after 18 hrs; format: functional; settings: RKI 11-02670, 18 h; outline: as §5
Staphylococcus aureus [7] = assay: Antibacterial activity against methicillin-resistant Staphylococcus aureus DSM 11822 after 18 hrs; format: functional; settings: DSM 11822, 18 h; outline: as §5
Enterococcus faecium = assay: Antibacterial activity against Enterococcus faecium DSM 20477 after 18 hrs; format: functional; settings: DSM 20477, 18 h; outline: as §5
[8] = test system: Mycobacterium tuberculosis; assay: Antimycobacterial activity against Mycobacterium tuberculosis H37Rv after 7 days by microbroth dilution method; format: functional; settings: 168 h; outline: as §8
Bacillus subtilis = assay: Antibacterial activity against Bacillus subtilis MTCC 121 after 24 hrs by well diffusion method; format: functional; settings: MTCC 121, 24 h
Staphylococcus aureus [9] = assay: Antibacterial activity against Staphylococcus aureus MLS16 MTCC 2940 after 24 hrs by well diffusion method; format: functional; settings: MLS16 MTCC 2940, 24 h

| SMILES | IC90 at 120 h [1] | IC50 (KB 3-1) | IC50 (L929) | IC90 at 120 h [2] | IC50 [3] | IC90 at 24 h [3] | inhibition of growth at 100 µM (Escherichia coli) | MIC (Acinetobacter baumannii) | IC50 (MCF7) | IC90 at 120 h [4] | MIC [5] | MIC (Klebsiella pneumoniae) | inhibition of growth at 100 µM (Pseudomonas aeruginosa) | EC50 (Staphylococcus aureus [6]) | MIC (Staphylococcus aureus [6]) | MIC (Staphylococcus aureus [7]) | MIC (Enterococcus faecium) | MIC [8] | MIC (Bacillus subtilis) | MIC (Staphylococcus aureus [9]) |
| --- | --- | --- | --- | --- | --- | --- | --- | --- | --- | --- | --- | --- | --- | --- | --- | --- | --- | --- | --- | --- |
| CC1(C(=O)NC2CCCCC2)CSCC(=O)N1/N=C/c1ccc([N+](=O)[O-])o1 (centres undefined) | 100 µM | 16 µM | 50 µM | > 100 µM | 8.7 to 100 µM | ≥ 100 µM | 84% | > 100 µM | 8.7 µM | > 100 µM | 32 µM (≈ 12.6 µg/mL) | > 100 µM | 91% | 55 µM | 100 µM (≈ 39.4 µg/mL) | 100 µM (≈ 39.4 µg/mL) | > 100 µM | – | – | – |
| CC1(C(=O)NC2CCCCC2)CCCC(=O)N1/N=C/c1ccc([N+](=O)[O-])o1 (centres undefined) | 100 µM | 61 µM | 50 to 50.2 µM | > 100 µM | 19.3 to 100 µM | ≥ 100 µM | 81% | > 100 µM | 19 µM | 100 µM | 33 µM (≈ 12.4 µg/mL) | > 100 µM | 88% | 70 µM | 100 µM (≈ 37.6 µg/mL) | 100 µM (≈ 37.6 µg/mL) | > 100 µM | – | – | – |
| O=[N+]([O-])c1ccc(C2=NOC(c3ccc(N4CCC(Oc5ccc(OC(F)(F)F)cc5)CC4)c(F)c3)C2)o1 (centres undefined) | – | – | – | – | – | – | – | – | – | – | – | – | – | – | – | – | – | 0.001 µg/mL (≈ 0.00187 µM) | – | – |
| CC(C)(C)NC(=O)C1(C)CCC(=O)N1/N=C/c1ccc([N+](=O)[O-])o1 (centres undefined) | – | – | – | – | – | – | 86% | – | – | – | > 100 µM | – | 92% | 91 µM | > 100 µM | > 100 µM | > 100 µM | – | – | – |
| CC1(C(=O)NCc2ccccc2)CCCC(=O)N1/N=C/c1ccc([N+](=O)[O-])o1 (centres undefined) | – | – | – | – | – | – | 87% | – | – | – | 65 µM (≈ 25 µg/mL) | – | 85% | 75 µM | 100 µM (≈ 38.4 µg/mL) | 100 µM (≈ 38.4 µg/mL) | > 100 µM | – | – | – |
| CC1(C(=O)NC2CCCCC2)CN(S(=O)(=O)c2ccccc2[N+](=O)[O-])CC(=O)N1/N=C/c1ccc([N+](=O)[O-])o1 (centres undefined) | > 100 µM | 26.7 to 27 µM | 22.9 to 100 µM | > 100 µM | 12 to 100 µM | > 100 µM | 88% | > 100 µM | 12 µM | > 100 µM | 22 µM (≈ 12.4 µg/mL) | > 100 µM | 85% | 75 µM | 100 µM (≈ 56.3 µg/mL) | 100 µM (≈ 56.3 µg/mL) | > 100 µM | – | – | – |
| CC1(C(=O)NCc2ccc(Cl)cc2)CCC(=O)N1/N=C/c1ccc([N+](=O)[O-])o1 (centres undefined) | – | – | – | – | – | – | 82% | – | – | – | > 100 µM | – | 89% | > 100 µM | > 100 µM | > 100 µM | > 100 µM | – | – | – |
| O=C(NCc1cn(-c2ccccc2)nn1)c1ccc([N+](=O)[O-])o1 | – | – | – | – | – | – | – | – | – | – | – | – | – | – | – | – | – | – | 7.8 µg/mL (≈ 24.9 µM) | 1.9 µg/mL (≈ 6.06 µM) |
| CC(C)(C)NC(=O)C1(C)CCCC(=O)N1/N=C/c1ccc([N+](=O)[O-])o1 (centres undefined) | – | – | – | – | – | – | 83% | – | – | – | 71 µM (≈ 24.9 µg/mL) | – | 85% | 76 µM | 100 µM (≈ 35 µg/mL) | 100 µM (≈ 35 µg/mL) | > 100 µM | – | – | – |
| CC1(C(=O)NCc2ccccc2)CCC(=O)N1/N=C/c1ccc([N+](=O)[O-])o1 (centres undefined) | – | – | – | – | – | – | 85% | – | – | – | > 100 µM | – | 90% | 67 µM | 95 µM (≈ 35.2 µg/mL) | 95 µM (≈ 35.2 µg/mL) | > 100 µM | – | – | – |

Reference: ChEMBL document CHEMBL3992553, “New nitrofurans amenable by isocyanide multicomponent chemistry are active against multidrug-resistant and poly-resistant Mycobacterium tuberculosis” (Bioorg Med Chem, 2017)
